Assays:
in vivo [1] = details: Sprague-Dawley, rat, plasma, po, 10 mg/kg
[2] = Volume of distribution at steady state in wild-type Sprague-Dawley rat at 1 mg/kg, iv by LC-MS/MS analysis; assay type: ADME, organism-based; design: dose 1 mg/kg, route intravenous; details: in vivo, read-out: Vdss
Outline: (§1)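 Male Sprague-Dawley rats (knockout or wild type matched for age and weight), femoral artery and vein cannulated, at least 2 days recovery. Crossover design: IV bolus 1 mg/kg on day 0 (saline with 0.2 M equivalents HCl), oral gavage 10 mg/kg on day 3 (water with 0.2 M equivalents HCl). Arterial plasma sampled to 24 h (Mdr1a oral arm to 4 h). Analysed by LC-MS/MS and noncompartmental analysis.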

[3] = Cmax in wild-type Sprague-Dawley rat at 10 mg/kg, po by LC-MS/MS analysis; assay type: ADME, organism-based; design: dose 10 mg/kg, route oral; details: in vivo
Outline: as §1

[4] = AUC (infinity) in MDR1A knockout Sprague-Dawley rat at 1 mg/kg, iv by LC-MS/MS analysis; assay type: ADME, organism-based; design: time infinity, dose 1 mg/kg, route intravenous; details: plasma
[5] = Cmax in MRP2 knockout Sprague-Dawley rat at 10 mg/kg, po by LC-MS/MS analysis; assay type: ADME, organism-based; design: dose 10 mg/kg, route oral; details: in vivo
Outline: as §1

Rattus norvegicus [6] = test: Toxicity in MDR1A knockout Sprague-Dawley rat assessed as mortality at 10 mg/kg, po after 4 hrs; assay type: organism-based; design: dose 10 mg/kg, route oral; details: in vivo
Outline: (§2)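 Independent veterinary staff recorded clinical central signs. After oral dosing, animals were observed 1–2 h post-dose and again at 4 h, when sampling stopped and the animals were discontinued.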

[7] = Cmax in MDR1A knockout Sprague-Dawley rat at 10 mg/kg, po by LC-MS/MS analysis; assay type: ADME, organism-based; design: dose 10 mg/kg, route oral; details: in vivo
Outline: as §1

[8] = Half life in wild-type Sprague-Dawley rat at 1 mg/kg, iv by LC-MS/MS analysis; assay type: ADME, organism-based; design: dose 1 mg/kg, route intravenous; details: in vivo
Outline: as §1

[9] = Volume of distribution at steady state in MRP2 knockout Sprague-Dawley rat at 1 mg/kg, iv by LC-MS/MS analysis; assay type: ADME, organism-based; design: dose 1 mg/kg, route intravenous; details: in vivo, read-out: Vdss
Outline: as §1

[10] = Oral bioavailability in BCRP knockout Sprague-Dawley rat at 10 mg/kg by LC-MS/MS analysis; assay type: ADME, organism-based; details: in vivo
Outline: as §1

Rattus norvegicus [11] = test: Toxicity in MDR1A knockout Sprague-Dawley rat assessed as lacrimation at 10 mg/kg, po after 1 to 2 hrs; assay type: organism-based; design: dose 10 mg/kg, route oral; details: in vivo
Outline: as §2

[12] = Oral bioavailability in MRP2 knockout Sprague-Dawley rat at 10 mg/kg by LC-MS/MS analysis; assay type: ADME, organism-based; details: in vivo
Outline: as §1

Rattus norvegicus [13] = test: Toxicity in MDR1A knockout Sprague-Dawley rat assessed as eye protrusion at 10 mg/kg, po after 1 to 2 hrs; assay type: organism-based; design: dose 10 mg/kg, route oral; details: in vivo
Outline: as §2

[14] = Half life in MRP2 knockout Sprague-Dawley rat at 10 mg/kg, po by LC-MS/MS analysis; assay type: ADME, organism-based; design: dose 10 mg/kg, route oral; details: in vivo
Outline: as §1

[15] = Cmax in BCRP knockout Sprague-Dawley rat at 10 mg/kg, po by LC-MS/MS analysis; assay type: ADME, organism-based; design: dose 10 mg/kg, route oral; details: in vivo
Outline: as §1

[16] = AUC (infinity) in MRP2 knockout Sprague-Dawley rat at 1 mg/kg, iv by LC-MS/MS analysis; assay type: ADME, organism-based, Plasma; design: time infinity, dose 1 mg/kg, route intravenous; details: Sprague-Dawley, plasma
[17] = AUC (infinity) in BCRP knockout Sprague-Dawley rat at 1 mg/kg, iv by LC-MS/MS analysis; assay type: ADME, organism-based; design: time infinity, dose 1 mg/kg, route intravenous; details: plasma
[18] = Half life in MDR1A knockout Sprague-Dawley rat at 1 mg/kg, iv by LC-MS/MS analysis; assay type: ADME, organism-based; design: dose 1 mg/kg, route intravenous; details: in vivo
Outline: as §1

[19] = Half life in wild-type Sprague-Dawley rat at 10 mg/kg, po by LC-MS/MS analysis; assay type: ADME, organism-based; design: dose 10 mg/kg, route oral; details: in vivo
Outline: as §1

Rattus norvegicus [20] = test: Toxicity in MDR1A knockout Sprague-Dawley rat assessed as lethargic behavior at 1 mg/kg, iv; assay type: organism-based; design: dose 1 mg/kg, route intravenous; details: in vivo
[21] = Tmax in wild-type Sprague-Dawley rat at 10 mg/kg, po by LC-MS/MS analysis; assay type: ADME, organism-based; design: dose 10 mg/kg, route oral; details: in vivo
Outline: as §1

[22] = AUC (infinity) in wild-type Sprague-Dawley rat at 1 mg/kg, iv by LC-MS/MS analysis; assay type: ADME, organism-based; design: time infinity, dose 1 mg/kg, route intravenous; details: plasma
[23] = Half life in BCRP knockout Sprague-Dawley rat at 10 mg/kg, po by LC-MS/MS analysis; assay type: ADME, organism-based; design: dose 10 mg/kg, route oral; details: in vivo
Outline: as §1

[24] = Tmax in BCRP knockout Sprague-Dawley rat at 10 mg/kg, po by LC-MS/MS analysis; assay type: ADME, organism-based; design: dose 10 mg/kg, route oral; details: in vivo
Outline: as §1

[25] = Volume of distribution at steady state in BCRP knockout Sprague-Dawley rat at 1 mg/kg, iv by LC-MS/MS analysis; assay type: ADME, organism-based; design: dose 1 mg/kg, route intravenous; details: in vivo, read-out: Vdss
Outline: as §1

Rattus norvegicus [26] = test: Toxicity in MDR1A knockout Sprague-Dawley rat assessed as hypoactive behavior at 10 mg/kg, po after 1 to 2 hrs; assay type: organism-based; design: dose 10 mg/kg, route oral; details: in vivo
Outline: as §2

in vivo [27] = details: Sprague-Dawley, rat, plasma, po, 10 mg/kg; remark: listed apart in the source
in vivo [28] = details: Sprague-Dawley, rat, po, 10 mg/kg
[29] = Tmax in MRP2 knockout Sprague-Dawley rat at 10 mg/kg, po by LC-MS/MS analysis; assay type: ADME, organism-based; design: dose 10 mg/kg, route oral; details: in vivo
Outline: as §1

Rattus norvegicus [30] = test: Toxicity in MDR1A knockout Sprague-Dawley rat assessed as shallow breathing at 10 mg/kg, po after 1 to 2 hrs; assay type: organism-based; design: dose 10 mg/kg, route oral; details: in vivo
Outline: as §2

in vivo [31] = details: Sprague-Dawley, rat, po, 10 mg/kg; remark: listed apart in the source
[32] = Oral bioavailability in MDR1A knockout Sprague-Dawley rat at 10 mg/kg by LC-MS/MS analysis; assay type: ADME, organism-based; details: in vivo
Outline: as §1

[33] = Volume of distribution at steady state in MDR1A knockout Sprague-Dawley rat at 1 mg/kg, iv by LC-MS/MS analysis; assay type: ADME, organism-based; design: dose 1 mg/kg, route intravenous; details: in vivo, read-out: Vdss
Outline: as §1

[34] = Half life in BCRP knockout Sprague-Dawley rat at 1 mg/kg, iv by LC-MS/MS analysis; assay type: ADME, organism-based; design: dose 1 mg/kg, route intravenous; details: in vivo
Outline: as §1

[35] = Tmax in MDR1A knockout Sprague-Dawley rat at 10 mg/kg, po by LC-MS/MS analysis; assay type: ADME, organism-based; design: dose 10 mg/kg, route oral; details: in vivo
Outline: as §1

[36] = Half life in MRP2 knockout Sprague-Dawley rat at 1 mg/kg, iv by LC-MS/MS analysis; assay type: ADME, organism-based; design: dose 1 mg/kg, route intravenous; details: in vivo
Outline: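 Male Sprague-Dawley rats (knockout or wild type matched for age and weight), femoral artery and vein cannulated, at least 2 days recovery. Crossover design: IV bolus 1 mg/kg on day 0 (saline with 0.2 M equivalents HCl), oral gavage 10 mg/kg on day 3 (water with 0.2 M equivalents HCl). Analysed by LC-MS/MS and noncompartmental analysis.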

in vivo [37] = details: Sprague-Dawley, rat, plasma, po, 10 mg/kg; remark: listed apart in the source
[38] = Oral bioavailability in wild-type Sprague-Dawley rat at 10 mg/kg by LC-MS/MS analysis; assay type: ADME, organism-based; details: in vivo
Outline: as §1

Rattus norvegicus [39] = test: Toxicity in MDR1A knockout Sprague-Dawley rat assessed as stupor at 10 mg/kg, po after 4 hrs; assay type: organism-based; design: dose 10 mg/kg, route oral; details: in vivo
Outline: as §2

CN(C)C(=O)C(CCN1CCC(O)(c2ccc(Cl)cc2)CC1)(c1ccccc1)c1ccccc1 [LOPERAMIDE]
AUC(0-inf) (in vivo [1]): 806 ng·h/mL
Vd [2]: 9 L/kg
Cmax [3]: 90 ng/mL
AUC(0-inf) [4]: 243 ng·h/mL
Cmax [5]: 60 ng/mL
Activity (Rattus norvegicus [6]): Toxic
Cmax [7]: 226 ng/mL
half-life [8]: 1 h
Vd [9]: 21.2 L/kg
bioavailability [10]: 40%
Activity (Rattus norvegicus [11]): Toxic
bioavailability [12]: 60%
Activity (Rattus norvegicus [13]): Toxic
half-life [14]: 13 h
Cmax [15]: 69 ng/mL
AUC(0-inf) [16]: 122 ng·h/mL
AUC(0-inf) [17]: 161 ng·h/mL
half-life [18]: 1.5 h
half-life [19]: 13 h
Activity (Rattus norvegicus [20]): Toxic
Tmax [21]: 0.3 h
AUC(0-inf) [22]: 131 ng·h/mL
half-life [23]: 15 h
Tmax [24]: 0.7 h
Vd [25]: 11.5 L/kg
Activity (Rattus norvegicus [26]): Toxic
AUC(0-inf) (in vivo [27]): 980 ng·h/mL
AUC(0-t) at 4 h (in vivo [28]): 184 ng·h/mL
Tmax [29]: 0.4 h
Activity (Rattus norvegicus [30]): Toxic
AUC(0-t) at 4 h (in vivo [31]): 651 ng·h/mL
bioavailability [32]: 34%
Vd [33]: 7.9 L/kg
half-life [34]: 1.5 h
Tmax [35]: 0.8 h
half-life [36]: 1.1 h
AUC(0-inf) (in vivo [37]): 1020 ng·h/mL
bioavailability [38]: 16%
Activity (Rattus norvegicus [39]): Toxic
